Source: ChEMBL document CHEMBL5532693, “Design, synthesis and antimycobacterial activity of imidazo[1,5-a]quinolines and their zinc-complexes” (RSC Med Chem, 2024)
Converted amounts (≈) assume the structure as drawn.

Tests used:
[1] = tested on: Mycobacterium tuberculosis; assay: Antibacterial activity against Mycobacterium tuberculosis H37Ra assessed as inhibition of bacterial growth incubated for 7 days by BacTiter-Glo reagent based assay; assay type: functional
Method in brief: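 M. tuberculosis H37Ra pre-grown 14 days in 7H9 with palmitic acid, casitone, BSA, catalase and 0.2% glycerol (37°C, 180 rpm, 85% rH). Diluted to McFarland 1, then to 1 × 10⁶ cells/mL. Compounds were in DMSO. Plates were held 7 days microaerophilic at 37°C/5% CO₂, with ATP luminescence read-out. MIC was the lowest concentration giving ≥85% inhibition versus blank-normalised untreated growth.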

Calu-3 = assay: Cytotoxicity against human Calu-3 cells assessed as reduction in cell viability at 100 uM incubated for 48 hrs by CellTiter-Glo Luminescent Cell Viability assay; assay type: toxicity, cell-based; details: calu-3, 48 h
Method in brief: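 Confluent Calu-3 cells in DMEM/F-12 GlutaMAX with 10% FCS and 1% penicillin/streptomycin, 37°C, 5% CO2. Compounds were dissolved in DMSO (10 mM stocks) and tested once at 100 μM final with 1% DMSO, in triplicate, for 48 h. ATP luminescence was normalized to the DMSO control (100%). Viability below 80% was classed as cytotoxic. Ionomycin 100 μM served as positive control.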

[2] = tested on: Mycobacterium tuberculosis; assay: Antibacterial activity against Mycobacterium tuberculosis; assay type: functional

Molecule	Activity (Calu-3)	MIC [2] [µM]	other results
c1ccc(-c2nc(-c3ccccn3)n3c2ccc2ccccc23)nc1	Non-Toxic		MIC ([1]; 168 h, time 7 day): 6 µM (≈ 1.93 µg/mL)
C[C@H]1COc2c(N3CCN(C)CC3)c(F)cc3c(=O)c(C(=O)O)cn1c23 [LEVOFLOXACIN ANHYDROUS]		0.8 (≈ 0.289 µg/mL)	
c1ccc(-c2nc(-c3cccs3)c3ccc4ccccc4n23)cc1	Non-Toxic		
COc1nc2ccc(Br)cc2cc1[C@@H](c1ccccc1)[C@@](O)(CCN(C)C)c1cccc2ccccc12 [BEDAQUILINE]		0.03 (≈ 0.0167 µg/mL)	
CC[C@@H](CO)NCCN[C@@H](CC)CO [ETHAMBUTOL]		0.3 (≈ 0.0613 µg/mL)	
c1ccc(-c2nc(-c3cc4ccccc4cn3)c3ccc4ccccc4n23)cc1	Non-Toxic		MIC ([1]; 168 h, time 7 day): 0.5 µM (≈ 0.186 µg/mL)
c1ccc(-c2nc(-c3ccccn3)n3c2ccc2ccccc23)cc1	Toxic		MIC ([1]; 168 h, time 7 day): 25 µM (≈ 8.03 µg/mL)
COc1ccccc1-c1nc(-c2ccccc2)n2c1ccc1ccccc12	Non-Toxic		
c1ccc(-c2ccc(-c3nc(-c4ccccc4)n4c3ccc3ccccc34)nc2)cc1	Non-Toxic		
CN(C)c1ccccc1-c1nc(-c2ccccc2)n2c1ccc1ccccc12	Toxic		
c1ccc(N(c2ccccc2)c2nc(-c3ccccn3)c3ccc4ccccc4n23)cc1	Non-Toxic		
c1ccc(-c2nc(-c3ccccc3)n3c2ccc2ccccc23)cc1	Non-Toxic		
c1ccc(-c2nc(-c3cccc4ccccc34)n3c2ccc2ccccc23)nc1	Toxic		MIC ([1]; 168 h, time 7 day): 1 µM (≈ 0.371 µg/mL)
c1ccc(-c2nc(-c3ccccn3)c3ccc4ccccc4n23)cc1	Toxic		
c1ccc(-c2nc(-c3ncccn3)c3ccc4ccccc4n23)cc1	Toxic		
NCC[C@H](O)C(=O)N[C@@H]1C[C@H](N)[C@@H](O[C@H]2O[C@H](CN)[C@@H](O)[C@H](O)[C@H]2O)[C@H](O)[C@H]1O[C@H]1O[C@H](CO)[C@@H](O)[C@H](N)[C@H]1O [AMIKACIN]		0.4 (≈ 0.234 µg/mL)	
NNC(=O)c1ccncc1 [ISONIAZID]		0.3 (≈ 0.0411 µg/mL)	
CCc1cc(C(N)=S)ccn1 [ETHIONAMIDE]		10 (≈ 1.66 µg/mL)	
GENTAMICIN			MIC ([1]; time 7.0 day): 4 µM
